Experiment [1] concerns Jurkat. Kind of experiment: Cytotoxicity against human Jurkat cells after 72 hrs by MTT assay. Format: functional, cell-based. An outline of the steps: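 8 × 10^3 cells/well were preincubated 18 h at 37 °C, 5% CO2, then given graded concentrations for 72 h, with final DMSO not above 0.25%. Viability was read by MTT. […] Mean ± SE from at least three experiments.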
For experiment [2], the system named is HT-29. Kind of experiment: Anticancer activity against human HT-29 cells xenografted in BALB/c nude mouse assessed as tumor growth inhibition at 100 mg/kg, ip administered on days 0,2 and 4 relative to vehicle treated control. It counts as functional. The settings on record: HT-29, ip, route intraperitoneal, read-out: TGI. An outline of the steps:
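HT-29 cells in log phase, suspended at 1 × 10^7 cells/mL in serum-free RPMI 1640, were inoculated (0.2 mL) into dorsal hypodermis of nude mice. At ~300 mm3, 18 mice were randomised to vehicle or two treatment groups (six per group). Dosing was 100 mg/kg ip in DMSO (0.01 mL/g) on days 0, 2 and 4. Caliper tumour volume V = LW²/2 and body weight were tracked versus vehicle.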

The subject of experiment [3] is HeLa. Kind of experiment: Induction of apoptosis in human HeLa cells assessed as decrease in cdc25c level at 50 to 100 nM after 24 hrs by Western blot analysis. Format: functional, cell-based. The settings on record: in the assay text read “48 hrs” for “24 hrs”. In outline: (§1)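 HeLa cells were treated for 24 or 48 h, washed in ice-cold PBS and lysed on ice for 30 min; lysates were spun at 15000g, 4 °C. 20 μg protein per lane on SDS-PAGE (7.5–15%), then PVDF. Blocked overnight at 4 °C, primary antibodies 2 h at room temperature, peroxidase secondary 60 min, ECL detection. Blots were reprobed for β-actin as loading control.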

For experiment [4], the system named is MCF7. Kind of experiment: Cytotoxicity against human MCF7 cells after 72 hrs by MTT assay. Format: functional, cell-based. The settings on record: MCF7, 72 h.
Experiment [5] relates to HeLa. Kind of experiment: Induction of apoptosis in human HeLa cells assessed as increase in annexin-V positive apoptotic cells after 24 to 48 hrs by FITC conjugated annexin-V/PI staining-based flow cytometry. It counts as functional, cell-based. In outline: (§2)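 Flow cytometry of HeLa cells after 24 or 48 h exposure, double-stained with annexin-V-FITC and propidium iodide. Excitation at 488 nm, emission at 525 nm (FITC) and 585 nm (PI). Quadrants scored as live, early apoptotic, late apoptotic or necrotic cells.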

Experiment [6] has as its system HeLa. Kind of experiment: Induction of necrosis in human HeLa cells assessed as necrotic cells at 100 nM after 48 hrs by FITC conjugated annexin-V/PI staining-based flow cytometry (reference value: 0.7%). Format: functional. In outline:
as §2

Experiment [7] can be described thus: Cytotoxicity against human CEM/VBL100 cells after 72 hrs by MTT assay. Format: functional, cell-based. The settings on record: CEM/VBL100, 72 h. An outline of the steps:
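Cells seeded at 8 × 10^3 per well and left 18 h at 37 °C, 5% CO2, then given fresh medium with compound at a range of concentrations for 72 h; DMSO at most 0.25% final. Viability read by MTT relative to 0.25% DMSO-treated cells. […] LoVoDoxo kept in Ham's F12 with 0.1 μg/mL doxorubicin; A549-T12 kept in DMEM with 12 nM paclitaxel.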

Experiment [8] concerns HeLa. As to the kind of experiment: Induction of cell cycle arrest in human HeLa cells assessed as increase in G2/M phase cells at 30 nM after 24 hrs by flow cytometry. Format: functional, cell-based. In outline:
(§3)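 5 × 10^5 exponentially growing HeLa cells were treated with 15–250 nM for 24 h, fixed in ice-cold 70% ethanol, then treated with lysis buffer containing RNase A and 0.1% Triton X-100. PI staining of DNA content, read by flow cytometry. Mean ± SEM of three independent experiments.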

In experiment [9] the test system is HeLa. Kind of experiment: Cytotoxicity against human HeLa cells after 72 hrs by MTT assay. Format: functional, cell-based.
Experiment [10] has as its system HeLa. Kind of experiment: Induction of apoptosis in human HeLa cells assessed as caspase3 activation at 50 to 100 nM after 24 to 48 hrs by Western blot analysis. Format: functional, cell-based. An outline of the steps:
as §1

The subject of experiment [11] is HeLa. As to the kind of experiment: Induction of cell cycle arrest in human HeLa cells assessed as decrease in S phase cells at 15 to 250 nM after 24 hrs by flow cytometry. Format: functional, cell-based. In outline: as §3
The subject of experiment [12] is HeLa. As to the kind of experiment: Induction of apoptosis in human HeLa cells assessed as decrease in XIAP protein expression at 50 to 100 nM after 24 to 48 hrs by Western blot analysis. Format: functional, cell-based. In outline: as §1
The subject of experiment [13] is CCRF-CEM. As to the kind of experiment: Resistance ratio of IC50 for human CEM/VBL100 cells to IC50 for human CEM cells. Format: functional.
In experiment [14] the test system is HeLa. Kind of experiment: Induction of apoptosis in human HeLa cells assessed as early apoptotic cells at 100 nM after 48 hrs by FITC conjugated annexin-V/PI staining-based flow cytometry (reference value: 9.6%). It counts as functional. An outline of the steps:
as §2

Experiment [15] concerns HeLa. As to the kind of experiment: Induction of apoptosis in human HeLa cells assessed as PARP cleavage at 50 to 100 nM after 24 to 48 hrs by Western blot analysis. It counts as functional, cell-based. In outline:
as §1

Experiment [16] has as its system HL-60. As to the kind of experiment: Cytotoxicity against human HL60 cells after 72 hrs by MTT assay. Conditions: HL-60, 72 h. Format: functional, cell-based.
Experiment [17] relates to HeLa. As to the kind of experiment: Induction of mitochondrial depolarization in human HeLa cells at 50 to 100 nM by JC1-based fluorescent staining. Conditions: TDE = time-dependent effect. It counts as functional, cell-based. In outline:
(§4)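 Mitochondrial membrane potential in HeLa cells after 24 or 48 h incubation, measured with the JC-1 dye by flow cytometry. Aggregates read as red (590 nm) and monomers as 530 nm; output is the percentage of depolarized cells. Mean ± SEM of three independent experiments.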

In experiment [18] the test system is HeLa. Kind of experiment: Induction of cell cycle arrest in human HeLa cells assessed as increase in G2/M phase cells after 24 hrs by flow cytometry. Format: functional, cell-based. An outline of the steps: as §3
The test system of experiment [19] is HeLa. Kind of experiment: Induction of mitochondrial depolarization in human HeLa cells assessed as JC1 monomer level after 48 hrs by JC1-based fluorescent staining (reference value: 0.8%). It counts as functional. An outline of the steps:
as §4

The target of experiment [20] is T1, M-phase inducer phosphatase 3 (Homo sapiens) (UniProt P30307).
T1 sequence (whole entry): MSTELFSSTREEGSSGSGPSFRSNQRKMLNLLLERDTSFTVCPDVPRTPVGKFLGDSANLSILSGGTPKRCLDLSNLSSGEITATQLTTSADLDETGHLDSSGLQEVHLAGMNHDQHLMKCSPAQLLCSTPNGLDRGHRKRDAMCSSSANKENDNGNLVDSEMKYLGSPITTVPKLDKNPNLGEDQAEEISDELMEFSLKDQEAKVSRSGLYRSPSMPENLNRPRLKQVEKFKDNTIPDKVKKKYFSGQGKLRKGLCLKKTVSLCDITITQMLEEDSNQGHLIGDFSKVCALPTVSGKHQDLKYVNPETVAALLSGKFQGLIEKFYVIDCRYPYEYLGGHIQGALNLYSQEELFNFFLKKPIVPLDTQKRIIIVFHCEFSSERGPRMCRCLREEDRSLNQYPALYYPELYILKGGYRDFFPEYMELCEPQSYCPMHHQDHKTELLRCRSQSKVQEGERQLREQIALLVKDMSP
As to the kind of experiment: Induction of cdc2 (Tyr15) dephosphorylation in human HeLa cells at 50 to 100 nM after 24 hrs by Western blot analysis.

In experiment [21] the test system is HeLa. As to the kind of experiment: Induction of mitochondrial depolarization in human HeLa cells assessed as JC1 aggregate level after 48 hrs by JC1-based fluorescent staining (reference value: 99.2%). Format: functional. In outline: as §4
The test system of experiment [22] is LoVo. As to the kind of experiment: Resistance ratio of IC50 for human doxorubicin-resistant LoVo cells to human LoVo cells. It counts as functional.

Activity calls are given as the source filed them. The calls are words filed in the database; no cut-off is given here.

Take `CCOc1ccc(-c2nnnn2-c2cc(OC)c(OC)c(OC)c2)cc1`: the IC50 was 0.16 nM in [1]; 2.3 nM in [4]; 0.7 nM in experiment [7]; 1.9 nM in experiment [9]; 1.3 nM in experiment [16]. Besides, the inhibition in vivo at 100 mg/kg in experiment [2] amounted to 66%. For the same compound, the result in experiment [3], in [8], in [10], in [11], in experiment [12] and in experiment [15] was Active. For the same compound, the Activity result is “Dose-dependent effect” in experiment [5]; 1.8% in [6]; 34.4% in experiment [14]; “tde” in experiment [17]; “Dose-dependent effect” in experiment [18]; 19.1% in experiment [19]. In experiment [21], the Activity is reported as 0.09%. The “Ratio IC50” value amounted to 0.2 in experiment [13] and 0.64 in experiment [22]. Moreover, the induction result in [20] was “Active”.
